# Screening results as filed in PubChem BioAssay.
# KCNK9 block: blocks the human KCNK9 two-pore domain potassium channel; hit rate 1.2% among 310,000; Q9NPC2; AID 488922; B-score at 10 µM; HEK293 KCNK9, FluxOR thallium flux fluorescence; hits give low values;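 active means ratio B-score over 3 SD below the library mean, with starting fluorescence within 5 SD of its mean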;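 further: negative B-score means less thallium flux so channel inhibition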
# KCNQ1 pot: potentiators or activators of human KCNQ1 potassium channel; P51787; CHO-K1 KCNQ1, thallium flux FluxOR fluorescence; hits give high values; B-score at 10 µM; hit rate 0.35% among 310,000;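 active means fluorescence ratio B-score, a plate-corrected score, at least three library SD, with initial intensity B-score within 5 SD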
#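 Medium – assay buffer, equal DMSO in all wells · Material – CHO-K1 cell line with stable KCNQ1 potassium channel expression · Signal – kinetic FluxOR thallium fluorescence, 10-s 1-Hz baseline, 110-s post-stimulus read · Compound – single concentration per compound, DMSO matched to controls · Schedule – 37 °C overnight plating, 90-min dark dye load, 20-min compound pretreatment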
# Kir21 inh: blocks the mouse Kir2.1 inward-rectifier potassium channel | HEK293-Kir2.1, FluxOR thallium flux fluorescence; hits give low values | B-score at 10 µM | hit rate 0.85% among 310,000 | P35561;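 active means fluorescence ratio B-score at or below minus 3 SD of library scores, with starting-brightness B-score within 2 SD, cut at about -4.2 in these data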;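 further: channel flux triggered by added potassium and thallium sulfate stimulus; B-score of peak minus minimum fluorescence over baseline after thallium stimulus; more negative B-score means stronger Kir2.1 block with less thallium influx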
# KCNQ1 block: blocks the human KCNQ1 potassium channel; hit rate 1.3% among 310,000; B-score at 10 µM; P51787; CHO-K1 KCNQ1, FluxOR thallium flux fluorescence; hits give high values;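 active means compounds whose thallium flux B-score, printed positive for inhibition, exceeds three library SD while starting fluorescence stays within three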;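 further: channel opened by potassium depolarization with thallium stimulus after 20 min compound exposure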
# hERG rescue: hERG (human) protection from proarrhythmic block | Q12809 | CHO-hERG, FluxOR thallium flux, dofetilide IC70 present | activation (rescue from dofetilide block), less the hit threshold, % at 10 µM | hit rate 0.51% among 310,000;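 active means activation above the mean of controls blocked by dofetilide plus 5 SD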;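 further: thallium influx through hERG after potassium depolarization seen as dye fluorescence rise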
# Target sequence (Q12809 whole entry, looked up): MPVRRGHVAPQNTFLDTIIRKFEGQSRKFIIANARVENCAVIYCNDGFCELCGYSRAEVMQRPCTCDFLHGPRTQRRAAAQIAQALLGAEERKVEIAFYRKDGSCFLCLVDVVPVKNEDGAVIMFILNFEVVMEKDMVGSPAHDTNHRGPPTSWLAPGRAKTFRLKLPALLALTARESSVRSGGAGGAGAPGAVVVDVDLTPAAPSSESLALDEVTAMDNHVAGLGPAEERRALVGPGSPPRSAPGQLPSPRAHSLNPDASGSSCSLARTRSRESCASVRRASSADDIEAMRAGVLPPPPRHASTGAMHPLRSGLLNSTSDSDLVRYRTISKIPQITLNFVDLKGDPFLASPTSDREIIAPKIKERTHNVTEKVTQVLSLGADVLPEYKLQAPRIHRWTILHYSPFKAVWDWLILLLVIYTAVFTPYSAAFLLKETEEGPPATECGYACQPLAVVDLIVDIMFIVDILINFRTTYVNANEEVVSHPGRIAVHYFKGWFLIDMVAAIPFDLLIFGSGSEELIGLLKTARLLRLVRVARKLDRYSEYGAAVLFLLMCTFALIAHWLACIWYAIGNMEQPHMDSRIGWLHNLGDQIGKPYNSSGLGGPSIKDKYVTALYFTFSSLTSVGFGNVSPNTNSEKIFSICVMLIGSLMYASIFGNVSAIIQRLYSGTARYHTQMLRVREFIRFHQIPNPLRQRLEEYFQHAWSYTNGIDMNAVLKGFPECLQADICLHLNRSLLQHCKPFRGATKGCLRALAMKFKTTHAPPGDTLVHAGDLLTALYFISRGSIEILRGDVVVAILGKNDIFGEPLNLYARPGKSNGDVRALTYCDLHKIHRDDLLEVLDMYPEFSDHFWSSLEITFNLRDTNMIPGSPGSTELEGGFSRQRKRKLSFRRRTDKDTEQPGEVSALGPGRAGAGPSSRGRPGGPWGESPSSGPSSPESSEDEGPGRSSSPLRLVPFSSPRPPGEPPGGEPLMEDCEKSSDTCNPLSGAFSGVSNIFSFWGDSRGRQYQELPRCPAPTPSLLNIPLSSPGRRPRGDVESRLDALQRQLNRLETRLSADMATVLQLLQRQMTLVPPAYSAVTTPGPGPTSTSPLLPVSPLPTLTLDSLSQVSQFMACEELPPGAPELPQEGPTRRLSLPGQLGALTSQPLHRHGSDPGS
# KCNK3 inh: human KCNK3 channel inhibition, primary screen; hit rate 0.84% among 340,000; CHO-KCNK3 thallium flux, FluxOR fluorescence; hits give low values; O14649; AID 602410; B-score at 10 µM;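 active means B-score under library mean minus 4 SD, starting fluorescence ratio at most library mean plus 5 SD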;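 further: more negative B-score means stronger inhibition of thallium flux through KCNK3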
# KCNQ1 block val: confirmation of human KCNQ1 potassium channel inhibitors; AID 588353; shares compounds with KCNQ1 block; KCNQ1 cell line, FluxOR thallium flux fluorescence; inhibition, % at 10 µM; hit rate 93% among 1,600;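 active means primary screen active, with duplicate mean exceeding buffer control mean plus 3 SD of buffer wells, cut at about 28% in these data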;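 further: 0% = buffer control ratio and 100% = XE991 inhibitor control ratio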
# CHO Tl flux: activity in parental CHO cells lacking KCNQ1 | hit rate 21% among 1,600 | parental CHO-K1, FluxOR thallium flux fluorescence ratio; hits give low values; zero means no signal rise above baseline | AID 588366 | fluorescence ratio (Tl flux) at 10 µM | shares compounds with KCNQ1 block;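 active means mean of duplicate thallium-flux fluorescence ratios in parental host cells more than 5 SD below the buffer control mean, cut at about 0.38 in these data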;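 further: ratio is peak minus minimum fluorescence divided by baseline fluorescence; actives read low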
# KCNQ1 APC inh: confirmation of human KCNQ1 potassium channel inhibitors by electrophysiology; shares compounds with KCNQ1 block; KCNQ1-CHO cells, automated patch clamp current; calls only at 10 µM; hit rate 20% among 490;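 active means KCNQ1 current drop exceeding 3 SD of negative control wells, seen in both duplicate runs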;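 further: steady state current during a 2 s step from -80 to +40 mV; negative values mean current inhibition and positive values mean potentiation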
# KCNQ2 inh: rat KCNQ2 inhibition in KCNQ1 inhibitor specificity screen | inhibition, % at 10 µM | KCNQ2 cells, FluxOR thallium flux fluorescence | hit rate 71% among 1,600 | shares compounds with KCNQ1 block | AID 651746;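 active means mean percent inhibition of the KCNQ2 thallium signal more than 5 SD above the buffer-only control wells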;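 further: KCNQ2 expressed in CHO cells; 0% = buffer control wells and 100% = XE-991 inhibitor control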
# KCNQ1 KCNE1 spec: human KCNQ1/KCNE1 inhibition in KCNQ1 specificity screen | KCNQ1/KCNE1 cells, FluxOR thallium flux fluorescence | shares compounds with KCNQ1 block | hit rate 77% among 1,600 | inhibition, % at 10 µM;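 active means mean percent inhibition of duplicate wells above the buffer-only control mean plus 3 SD of those controls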;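 further: 0% = buffer only wells and 100% = XE-991 inhibitor control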
# Numbers without * were called inactive; i = inactive; . = not tested or not shown; + = active, no number. Only some compounds are listed: those with a hit (about 3.8% of all), similar ones and a draw of the others.
SMILES,KCNK9 block,KCNQ1 pot,Kir21 inh,KCNQ1 block,hERG rescue,KCNK3 inh,KCNQ1 block val,CHO Tl flux,KCNQ2 inh,KCNQ1 KCNE1 spec,others
Cc1oc2ccc(OCc3c(F)cccc3Cl)cc2c1C(=O)O,i,i,-0.24,i,-12,i,.,.,.,.,
C=CCSc1nc2c(c(C3CC=CCC3)c1C#N)CCC2 (stereo unspecified),-7.7*,i,-2.2,6*,-3,i,88*,0.46,101%*,143%*,KCNQ1 APC inh=i
Cn1nc(C(F)(F)F)c(/C=N/OC(=O)c2ccccc2)c1Sc1ccc(Cl)cc1,i,i,0.72,i,-8,i,.,.,.,.,
CCn1c(=O)c(CCC(=O)NCCN2CCOCC2)c(C)c2c(C)nn(-c3cccc(C)c3)c21,i,i,-0.48,i,-8,i,.,.,.,.,
O=C(Nc1cccc(N=Cc2cc(Br)cc(Br)c2O)c1)c1ccco1,i,i,-0.82,i,-3,i,.,.,.,.,
COc1ccc(/C=C(\C#N)C(=O)Nc2cccc(C)n2)cc1,i,i,1.8,i,-6,i,.,.,.,.,
O=C(NCC(=O)N(c1cccc(F)c1)C(C(=O)NC1CCCC1)c1ccco1)c1ccco1 (stereo unspecified),i,i,0.69,i,-4,i,.,.,.,.,
CCOc1ccc(S(=O)(=O)/N=C(\N)c2ccccc2)cc1,i,i,0.22,i,-5,i,.,.,.,.,
CCOc1ccc(Cc2c(Cl)nc(N)nc2Cl)cc1,i,i,-0.01,i,-12,i,.,.,.,.,
CC(=O)Nc1cccc(NC(=O)CSc2ccc3nnc(CCNC(=O)c4ccccc4)n3n2)c1,i,i,0.51,i,-12,i,.,.,.,.,
O=c1c2c3c(sc2nc(NCCO)n1CCc1ccccc1)CCCCC3,i,i,-0.02,6*,-14,i,67*,0.45,92%*,100%*,
O=C(NC(NC1CCS(=O)(=O)C1)C(Cl)(Cl)Cl)c1ccc(Br)cc1 (stereo unspecified),i,i,0,10*,-14,i,64*,0.51,88%*,36%*,
CC(=O)c1ccc(Nc2nc(NCCO)nc(OC(C(F)(F)F)C(F)(F)F)n2)cc1,i,i,-0.02,8*,-26,i,85*,0.49,i,114%*,
CCOC(=O)c1c(C)[nH]c(C(=O)N/N=C\c2ccccc2O)c1C,i,i,0.34,i,-5,i,.,.,.,.,
O=C(c1cccc(F)c1)N1CCC(N2CCCCCC2)CC1,i,i,-0.01,i,0,i,.,.,.,.,
COc1cccc(CN2CCN(S(=O)(=O)c3ccccc3)CC2)c1OC,i,i,-0.73,i,-10,i,.,.,.,.,
CC(N=c1ccccn1C(=O)Nc1ccc(Cl)cc1)c1ccco1 (stereo unspecified),i,i,-0.47,10*,-7,.,62*,0.49,61%*,i,
CCOC(=O)Nc1ccc(C(=O)Oc2ccccc2)c(O)c1,i,i,0.09,i,-6,i,.,.,.,.,
O=C(Nc1ccc(F)cc1)c1cc(S(=O)(=O)Nc2ccc(F)cc2)cs1,i,i,2.8,7*,-9,i,66*,0.46,62%*,i,
Oc1ccc2nnc3c(Br)cnn3c2c1,i,i,-16,24*,-44,i,+,0.042*,i,i,
CC(Sc1nnc2ccccn12)C(=O)Nc1ccc(Cl)cn1 (stereo unspecified),i,i,0.01,i,-4,i,.,.,.,.,
CSc1ccc(OC2CCCCC2NS(=O)(=O)c2ccc(Cl)cc2)cc1 (stereo unspecified),i,i,0.32,6*,-8,i,120*,0.41,115%*,142%*,KCNQ1 APC inh=i
Cc1ccc(C(=O)NC(=S)Nc2ccc(CN3CCCCC3)cc2)c(C)c1,i,i,-2.5,6*,-14,i,58*,0.49,67%*,63%*,
CCc1ccc(C(O)(C(C)C)C(CN2CCOCC2)c2ccccc2)cc1 (stereo unspecified),i,i,-1.3,6*,-5,i,65*,0.46,i,80%*,
O=C(Nc1cc(Cl)ccc1N1CCOCC1)c1ccc2c(c1)OCCO2,i,i,-0.17,12*,-6,i,68*,0.46,83%*,52%*,
SMILES,KCNK9 block,KCNQ1 pot,Kir21 inh,KCNQ1 block,hERG rescue,KCNK3 inh,KCNQ1 block val,CHO Tl flux,KCNQ2 inh,KCNQ1 KCNE1 spec,others
O=C(Oc1c(-c2ccccc2)c(=O)n2c3c(cccc13)CC2)c1ccccc1,i,i,-1.6,i,-11,i,.,.,.,.,
CCOc1cc(C(=S)N2CCOCC2)ccc1OS(=O)(=O)c1ccc(NC(C)=O)cc1,i,i,0.89,i,-12,i,.,.,.,.,
O=C(Nc1nc2cc3c(cc2s1)OCO3)c1ccco1,i,i,0.13,i,-7,i,.,.,.,.,
COC(=O)N/N=C\c1c(C)nn(-c2ccccc2)c1Cl,i,i,-1.4,i,-9,i,.,.,.,.,
CCc1noc(C)c1C(=O)N1CCCSC1=Nc1ccccc1,i,i,0.7,8*,-9,i,101*,0.47,59%*,66%*,KCNQ1 APC inh=+
Cc1cc(C)cc(NC(=O)Cn2c(=O)oc3cc(S(=O)(=O)N4CC(C)CC(C)C4)ccc32)c1 (stereo unspecified),i,i,0.77,7*,-11,i,37*,0.47,67%*,i,
COc1ccc(C)cc1NC(=O)Nc1cnccn1,i,i,-1.8,i,-6,i,.,.,.,.,
O=C(NNc1cc(Br)c(O)c(Br)c1)c1ccccc1,i,i,-0.31,i,-13,i,.,.,.,.,
O=C(c1cc(-c2ccco2)on1)N1CCN(C(c2ccccc2)c2ccccc2)CC1,i,i,-1.1,8*,-9,i,124*,0.43,96%*,142%*,
NCCCCCc1nnc(SCc2cccc(Cl)c2)o1,i,i,-0.39,i,-13,i,.,.,.,.,
O=C(CN1CCN(c2ccccn2)CC1)N1c2ccccc2CCc2ccccc21,i,i,-0.55,i,-15,i,.,.,.,.,
